Measured values published in ChEMBL document CHEMBL1781950, “Synthesis of 4-(aminoalkyl) substituted 1,3-dioxanes as potent NMDA and σ receptor antagonists” (Eur J Med Chem, 2011).
Active and inactive are the calls of the source. The calls are words filed in the database; no cut-off is given here.

Legend:
[1] = target: Sigma non-opioid intracellular receptor 1 (Cavia porcellus, UniProt Q60492); test: Displacement of [3H]-(+)-pentazocine from sigma 1 receptor PCP binding site in guinea pig brain by liquid scintillation counting
[2] = Displacement of [3H]-(+)-MK801 from NMDA receptor PCP binding site in pig cortex membrane after 90 mins by liquid scintillation counting; type: cell membranes, Sus scrofa
How it was run: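 Pig brain cortex membranes (about 100 µg protein) incubated with 2 nM [3H]-(+)-MK-801 and at least 6 test concentrations in 5 mM Tris–acetate, 1 mM EDTA, pH 7.5, 90 min at 25 °C. Filtered on PEI-soaked GF/C filters. Non-specific binding with 10 µM (+)-MK-801. IC50 by nonlinear regression, triplicates; Ki mean ± SEM of three experiments.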

[3] = Displacement of [3H]-ditolylguanidine from sigma 2 receptor PCP binding site in rat liver membrane; type: cell membranes
How it was run: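 Non-specific binding with 10 µM unlabelled ditolylguanidine. Triplicates; IC50 from at least 6 concentrations by nonlinear regression; Ki mean ± SEM of three experiments.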

[4] = test system: Mus musculus; test: Analgesic activity against capsaicin-induced nocifensive behavior in mouse assessed as paw withdrawal latency to von Frey filament-induced pain at 0.25 mg/kg administered 30 mins before and measured 15 mins after capsaicin challenge; type: functional
How it was run: (§1)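 Capsaicin injected into mid-plantar surface of right hind paw of mice; test ligand given 30 min before capsaicin. Mechanical withdrawal latency to a 1 g von Frey filament read 15 min after capsaicin; effect expressed as % analgesia.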

[5] = test system: Mus musculus; test: Analgesic activity against capsaicin-induced nocifensive behavior in mouse assessed as paw withdrawal latency to von Frey filament-induced pain at 0.5 mg/kg administered 30 mins before and measured 15 mins after capsaicin challenge; type: functional; how it was run: as §1
[6] = test system: Mus musculus; test: Analgesic activity against capsaicin-induced nocifensive behavior in mouse assessed as paw withdrawal latency to von Frey filament-induced pain at 32 mg/kg administered 30 mins before and measured 15 mins after capsaicin challenge; type: functional, organism-based; parameters: dose 32 mg/kg; how it was run: as §1
[7] = Selectivity ratio of Ki for rat sigma 2 receptor to Ki for guinea pig sigma 1 receptor
[8] = test system: Mus musculus; test: Analgesic activity against capsaicin-induced nocifensive behavior in mouse assessed as paw withdrawal latency to von Frey filament-induced pain at 1 mg/kg administered 30 mins before and measured 15 mins after capsaicin challenge; type: functional; how it was run: as §1
[9] = test system: Mus musculus; test: Analgesic activity against capsaicin-induced nocifensive behavior in mouse assessed as paw withdrawal latency to von Frey filament-induced pain at 0.125 mg/kg administered 30 mins before and measured 15 mins after capsaicin challenge; type: functional; how it was run: as §1
[10] = Displacement of [3H]-(+)-MK801 from NMDA receptor PCP binding site
How it was run: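 Pig brain cortex membranes (about 100 µg protein) incubated with test compound (at least 6 concentrations), 2 nM [3H]-(+)-MK-801 in 5 mM Tris–acetate, 1 mM EDTA, pH 7.5, 90 min at 25 °C. Filtered through polyethylenimine-soaked GF/C filters, counted by scintillation. Nonspecific binding with 10 µM (+)-MK-801. IC50 from nonlinear regression, converted to Ki. Triplicates, three independent experiments.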

Chain of Sigma non-opioid intracellular receptor 1 (Q60492 whole entry): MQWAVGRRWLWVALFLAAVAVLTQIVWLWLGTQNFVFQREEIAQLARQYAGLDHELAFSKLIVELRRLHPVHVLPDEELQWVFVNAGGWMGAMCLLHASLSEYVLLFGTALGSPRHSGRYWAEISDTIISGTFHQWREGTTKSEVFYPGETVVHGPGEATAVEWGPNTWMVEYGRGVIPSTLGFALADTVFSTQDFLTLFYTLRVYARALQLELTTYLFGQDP

| Structure (SMILES) | Ki [1] [nM] | Ki [2] [nM] | Ki [3] [nM] | further results |
| --- | --- | --- | --- | --- |
| NCC[C@@H]1CCOC(c2ccccc2)(c2ccccc2)O1 | > 10000 | 2350 | > 10000 |  |
| CNCC[C@@H]1CCOC(c2ccccc2)(c2ccccc2)O1 | > 10000 | 6870 | > 10000 |  |
| CN(C)CC[C@@H]1CCOC(c2ccccc2)(c2ccccc2)O1 | 660 | > 10000 | > 10000 |  |
| c1ccc(CNCC[C@@H]2CCOC(c3ccccc3)(c3ccccc3)O2)cc1 | 320 | > 10000 | 2750 |  |
| NCC[C@@H]1CCOC2(O1)C1CC3CC(C1)CC2C3 (some centres undefined) | 1250 | > 10000 | > 10000 |  |
| NCCC[C@@H]1CCOC(c2ccccc2)(c2ccccc2)O1 | 175 | > 10000 | > 10000 |  |
| NCC[C@H]1COC(c2ccccc2)(c2ccccc2)O1 |  | 3260 |  |  |
| CC[C@]1(c2ccccc2)OC[C@H](CCN)O1 |  | 69 |  |  |
| NC[C@@H]1CCOC(c2ccccc2)(c2ccccc2)O1 |  | 717 |  |  |
| CC[C@]1(c2ccccc2)OCC[C@@H](CN)O1 |  | 257 |  |  |
| NCC[C@@H]1CCO[C@H](c2ccccc2)O1 (racemic) | 165 | > 10000 | > 10000 |  |
| CNCC[C@@H]1CCO[C@H](c2ccccc2)O1 (racemic) | 449 | > 10000 | > 10000 |  |
| CN(C)CC[C@@H]1CCO[C@H](c2ccccc2)O1 (racemic) | 1650 | > 10000 | 1830 |  |
| c1ccc(CNCC[C@@H]2CCO[C@H](c3ccccc3)O2)cc1 (racemic) | 19 | > 10000 | 92 | Activity [4]: 70%; Activity [5]: 100%; Activity [6]: Active; Ratio Ki [7]: 5; Activity [8]: 100%; Activity [9]: 10% |
| CC[C@@]1(c2ccccc2)OCC[C@@H](CCN)O1 (relative stereo) | 955 | 24 | > 10000 |  |
| CC[C@@]1(c2ccccc2)OCC[C@@H](CCNC)O1 (relative stereo) | 856 | 154 | > 10000 |  |
| CC[C@@]1(c2ccccc2)OCC[C@@H](CCN(C)C)O1 (relative stereo) | 511 | 713 | > 10000 |  |
| CC[C@@]1(c2ccccc2)OCC[C@@H](CCNCc2ccccc2)O1 (relative stereo) | 27 | > 10000 | 903 | Activity [6]: inactive; Ratio Ki [7]: 33 |
| NCCC[C@@H]1CCO[C@H](c2ccccc2)O1 (relative stereo) | 167 | > 10000 | 581 |  |
| CNCCC[C@@H]1CCO[C@H](c2ccccc2)O1 (relative stereo) | 327 | > 10000 | 6320 |  |
| CN(C)CCC[C@@H]1CCO[C@H](c2ccccc2)O1 (relative stereo) | 1220 | > 10000 | > 10000 |  |
| c1ccc(CNCCC[C@@H]2CCO[C@H](c3ccccc3)O2)cc1 (relative stereo) | 164 | > 10000 | 3890 |  |
| CC[C@@]1(c2ccccc2)OCC[C@@H](CCCN)O1 (relative stereo) | 6450 | 7670 | 542 |  |
| c1ccc(C2(c3ccccc3)OC[C@H]([C@@H]3CCCCN3)O2)cc1 [DEXOXADROL] |  |  |  | Ki [10]: 23 nM |
| Cc1ccccc1NC(=N)Nc1ccccc1C [DITOLYLGUANIDINE] |  |  | 64 |  |
| CC[C@]1(c2ccccc2)OC[C@H]([C@@H]2CCCCN2)O1 [ETOXADROL] |  | 22 |  | Ki [10]: 20 nM |
| c1ccc(C2(N3CCCCC3)CCCCC2)cc1 [PHENCYCLIDINE] |  | 28 |  |  |
